Experimental findings from ChEMBL document CHEMBL3632484, “Synthesis and preliminary biological evaluation of a small library of hybrid compounds based on Ugi isocyanide multicomponent reactions with a marine natural product scaffold” (Bioorg Med Chem Lett, 2015) are described below.

Series [1] can be described thus: Selectivity index, ratio of IC50 for African green monkey Vero cells to IC50 for chloroquine-susceptible Plasmodium falciparum 3D7. In kind it is toxicity, cell-based. To be noted: read-out: Ratio IC50. In a few lines:
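Index calculated as Vero cell IC50 divided by the IC50 against chloroquine-susceptible P. falciparum 3D7. The 3D7 IC50 is the concentration giving 50% parasite survival, reported in nM as the mean ± standard error of three experiments.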

The subject of the next series is Plasmodium falciparum. Description: Antiplasmodial activity against chloroquine-susceptible Plasmodium falciparum 3D7 infected in human O+ erythrocytes after 72 hrs by SYBR Green based parasite proliferation assay. To be noted: 3D7, 72 h. Type of series: functional, organism-based.
Series [2] can be described thus: Antineuroinflammatory activity in LPS-primed rat neonatal microglia assessed as inhibition of PMA-stimulated release of TXB2 after 70 mins. Type of series: functional. The method, boiled down: (§1)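 Rat microglia primed with E. coli LPS, then stimulated with PMA (1 μM) for 70 min. Release of superoxide (O2–) and of TXB2 is measured, and the IC50 is the concentration that inhibits release. Short-term viability is checked in parallel by LDH release (LDH50 = 50% of total cellular LDH). Data come from 1–4 independent experiments.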

In series [3] the test system is Mycobacterium tuberculosis. Description: Antimycobacterial activity against Mycobacterium tuberculosis H37Rv ATCC 27294 by microplate alamar blue assay. In kind it is functional. In a few lines: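 Minimum inhibitory concentration by microplate Alamar blue assay against the H37Rv laboratory strain, reported in μg/mL as the mean of three experiments.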
A general note: Alamar Blue is a resazurin reagent that responds to reducing activity.

Series [4] in a line: Cytotoxicity against rat neonatal microglia assessed as cell viability by lactate dehydrogenase release assay. To be noted: read-out: LD50 (the source's name). In a few lines:
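Rat microglia were primed with E. coli LPS and then stimulated with PMA (1 μM) for about 70 min. LDH release was measured as short-term viability. LDH50 is the concentration causing release of 50% of the total cellular LDH content. Data come from 1–4 independent experiments.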

In the next series the test system is Vero. As to the kind of experiment: Cytotoxicity against African green monkey Vero cells. The conditions noted are these: Chlorocebus sabaeus. In kind it is cell-based. The method, boiled down: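 IC50 in mammalian Vero cells, reported in nM as the mean of three experiments.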
Series [5] is described as follows: Antineuroinflammatory activity in LPS-primed rat neonatal microglia assessed as inhibition of PMA-stimulated release of O2- after 70 mins. Type of series: functional. The method, boiled down: as §1

In brackets after ≈: the same amount, converted by molar mass.

What is called IC50 is the midpoint of a concentration-inhibition curve. For orientation: MIC means the lowest concentration that inhibits growth of the organism. For `[C-]#[N+][C@@]12CCC(=C)[C@H]3[C@H](CC(C)(C)NC(=O)CN(CCC(C)C)C(=O)c4ccncc4)C[C@H](C)[C@@H](CC[C@@H]1C)[C@@H]32`, the selectivity ratio in series [1] is 1720. The IC50 in the series with Plasmodium falciparum is 11.5 nM; in series [2], 3000 nM; in the series with Vero, 19800 nM; in series [5], greater than 10000 nM. Further, in series [3], the minimal inhibitory concentration (MIC) amounted to 14.9 µg/mL (≈ 27.2 µM). In addition, the CC50 in series [4] was greater than 10000 nM.

On to `[C-]#[N+][C@@]12CCC(=C)[C@H]3[C@H](CC(C)(C)NC(=O)CN(CCNc4ccnc5cc(Cl)ccc45)C(C)=O)C[C@H](C)[C@@H](CC[C@@H]1C)[C@@H]32`, for which the selectivity ratio in series [1] was 2570. Besides, the IC50 in the series on Plasmodium falciparum was determined as 11.1 nM; in series [2], 800 nM; in the series on Vero it was 28600 nM; in series [5], 1700 nM. In series [3], this molecule registered an MIC of 17.9 µg/mL (≈ 29 µM). Further, the CC50 in series [4] stood at 5000 nM.

For `[C-]#[N+][C@@]12CCC(=C)[C@H]3[C@H](CC(C)(C)NC(=O)CN(CCNc4ccnc5cc(Cl)ccc45)C(=O)c4ccncc4)C[C@H](C)[C@@H](CC[C@@H]1C)[C@@H]32`, the selectivity ratio in series [1] stood at 7150. In addition, the IC50 with Plasmodium falciparum stood at 3.6 nM; in series [2], 900 nM; with Vero, 25800 nM; in series [5], 5000 nM. This molecule also showed an MIC in series [3] of 52 µg/mL (≈ 76.3 µM). In addition, the CC50 in series [4] worked out at 5000 nM.

On to `[C-]#[N+][C@@]12CCC(=C)[C@H]3[C@H](CC(C)(C)NC(=O)CNC(=O)c4ccncc4)C[C@H](C)[C@@H](CC[C@@H]1C)[C@@H]32`, for which the IC50 was 6.3 nM in the series with Plasmodium falciparum, 1100 nM in series [2] and greater than 10000 nM in series [5]. For the same molecule, the MIC in series [3] is 102 µg/mL (≈ 214 µM). Moreover, the CC50 in series [4] is greater than 10000 nM.

For `[C-]#[N+][C@@]12CCC(=C)[C@H]3[C@H](CC(C)(C)NC(=O)C(c4ccccc4)N(CCC(C)C)C(=O)c4ccncc4)C[C@H](C)[C@@H](CC[C@@H]1C)[C@@H]32` (mixture of isomers), the selectivity ratio in series [1] amounted to 3780. The IC50 with Plasmodium falciparum is 13 nM; in series [2], 100 nM; in the series on Vero it was 49200 nM; in series [5] it was greater than 10000 nM. Further, the MIC in series [3] is 56.4 µg/mL. The CC50 in series [4] was greater than 10000 nM.

Take `[C-]#[N+]C(C)(C)C[C@@H]1C[C@H](C)[C@H]2CC[C@H](C)[C@@]3([N+]#[C-])CCC(=C)[C@@H]1[C@H]23` [DIISOCYANOAMPHILECTENE]: the selectivity ratio in series [1] worked out at 83100. The IC50 in the series on Plasmodium falciparum is 1.2 nM; in series [2] it was 230 nM; with Vero, 99700 nM; in series [5], greater than 10000 nM. This molecule returned an MIC in series [3] of 3.2 µg/mL (≈ 9.86 µM). For the same molecule, in series [4], the CC50 is greater than 10000 nM.

Regarding `NNC(=O)c1ccncc1` [ISONIAZID], the lowest concentration to inhibit growth in series [3] (MIC) was 0.44 µg/mL (≈ 3.21 µM).
